# Source: ChEMBL document CHEMBL3351487, “Synthesis, molecular docking and anti-mycobacterial evaluation of new imidazo[1,2-a]pyridine-2-carboxamide derivatives” (Eur J Med Chem, 2015)
# What was measured:
# [1] = test system: Mycobacterium tuberculosis; experiment: Antimycobacterial activity against Mycobacterium tuberculosis H37Rv ATCC 27294 after 7 days by MABA method; assay type: functional; details: H37Rv ATCC 27294, 168 h
# Method in brief: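 Inoculum from fresh LJ culture resuspended in 7H9-S (7H9 broth, 0.1% casitone, 0.5% glycerol, OADC), adjusted to McFarland No. 1 and diluted 1:20. Drug stocks diluted in 7H9-S to four-fold the highest final concentration. Plates sealed and incubated at 37 °C in normal atmosphere for 7 days, then alamar blue added.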
# [2] = Cytotoxicity against HEK293T cells assessed as inhibition of cell growth at 50 ug/mL after 72 hrs by MTT assay; assay type: cell-based, HEK-293T; details: human, read-out: GI
# Method in brief: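 HEK-293T cells exposed to each compound at one concentration (50) for 72 h. Viability was read from cellular conversion of MTT to formazan using a non-radioactive cell proliferation kit, and the result is given as percentage inhibition of cells.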
smiles,measurement,setting,value
Cn1cc(-c2ccc3nc(C(=O)NCc4ccc(F)cc4)cn3c2)cn1,MIC,[1],25 µg/mL
same,"inhibition at 72 h, 50 ug/mL",[2],36.1%
Nc1ncccc1-c1ccc2nc(C(=O)NCc3ccc(F)cc3)cn2c1,MIC,[1],25 µg/mL
same,"inhibition at 72 h, 50 ug/mL",[2],40.8%
O=C(NCc1ccc(F)cc1)c1cn2cc(-c3cccc4ncccc34)ccc2n1,MIC,[1],25 µg/mL
same,"inhibition at 72 h, 50 ug/mL",[2],28.1%
O=C(O)CCc1ccc(-c2ccc3nc(C(=O)NCc4ccc(F)cc4)cn3c2)cc1,MIC,[1],> 50 µg/mL
Cn1cc(-c2ccc3nc(C(=O)NCc4ccco4)cn3c2)cn1,MIC,[1],> 50 µg/mL
Nc1ncccc1-c1ccc2nc(C(=O)NCc3ccco3)cn2c1,MIC,[1],25 µg/mL
same,"inhibition at 72 h, 50 ug/mL",[2],26.1%
O=C(NCc1ccco1)c1cn2cc(-c3cccc4ncccc34)ccc2n1,MIC,[1],25 µg/mL
same,"inhibition at 72 h, 50 ug/mL",[2],24.8%
O=C(NCc1ccco1)c1cn2cc(-c3cnn(CCN4CCOCC4)c3)ccc2n1,MIC,[1],12.5 µg/mL
same,"inhibition at 72 h, 50 ug/mL",[2],34.1%
CN1CCN(C(=O)c2ccc(-c3ccc4nc(C(=O)NCc5ccco5)cn4c3)cc2)CC1,MIC,[1],25 µg/mL
same,"inhibition at 72 h, 50 ug/mL",[2],30.1%
O=C(NCc1ccncc1)c1cn2cc(-c3ccc(Cl)cc3)ccc2n1,MIC,[1],6.25 µg/mL
same,"inhibition at 72 h, 50 ug/mL",[2],26.1%
COc1ccccc1-c1ccc2nc(C(=O)NCc3ccncc3)cn2c1,MIC,[1],12.5 µg/mL
same,"inhibition at 72 h, 50 ug/mL",[2],31.6%
Cn1cc(-c2ccc3nc(C(=O)NCc4ccc5c(c4)OCO5)cn3c2)cn1,MIC,[1],6.25 µg/mL
same,"inhibition at 72 h, 50 ug/mL",[2],25.6%
O=C(NC1CC1)c1cn2cc(-c3cnn(CCN4CCOCC4)c3)ccc2n1,MIC,[1],25 µg/mL
same,"inhibition at 72 h, 50 ug/mL",[2],29.1%
O=C(NCc1ccc(C(F)(F)F)cc1)c1cn2cc(-c3cccc4ncccc34)ccc2n1,MIC,[1],25 µg/mL
same,"inhibition at 72 h, 50 ug/mL",[2],37.8%
O=C(NCc1ccc(C(F)(F)F)cc1)c1cn2cc(-c3cnn(CCN4CCOCC4)c3)ccc2n1,MIC,[1],12.5 µg/mL
same,"inhibition at 72 h, 50 ug/mL",[2],22.2%
O=C(NC1CCOCC1)c1cn2cc(-c3cnn(CCN4CCOCC4)c3)ccc2n1,MIC,[1],6.25 µg/mL
same,"inhibition at 72 h, 50 ug/mL",[2],30.1%
NNC(=O)c1ccncc1 [ISONIAZID],MIC,[1],0.36 µg/mL
CO[C@H]1/C=C/O[C@@]2(C)Oc3c(C)c(O)c4c(O)c(c(/C=N/N5CCN(C)CC5)c(O)c4c3C2=O)NC(=O)/C(C)=C\C=C\[C@H](C)[C@H](O)[C@@H](C)[C@@H](O)[C@@H](C)[C@H](OC(C)=O)[C@@H]1C [RIFAMPIN],MIC,[1],0.02 µg/mL
CCc1nc2ccc(Cl)cn2c1C(=O)NCc1ccc(N2CCC(c3ccc(OC(F)(F)F)cc3)CC2)cc1 [TELACEBEC],MIC50,[1],2.7 nM
